Measurements from different studies.
Lines come from different studies, so protocols differ.
Target: Mitogen-activated protein kinase 15 (MAPK15, Homo sapiens, UniProt Q8TD08)
Sequence (Q8TD08 1-544, as in one of the studies): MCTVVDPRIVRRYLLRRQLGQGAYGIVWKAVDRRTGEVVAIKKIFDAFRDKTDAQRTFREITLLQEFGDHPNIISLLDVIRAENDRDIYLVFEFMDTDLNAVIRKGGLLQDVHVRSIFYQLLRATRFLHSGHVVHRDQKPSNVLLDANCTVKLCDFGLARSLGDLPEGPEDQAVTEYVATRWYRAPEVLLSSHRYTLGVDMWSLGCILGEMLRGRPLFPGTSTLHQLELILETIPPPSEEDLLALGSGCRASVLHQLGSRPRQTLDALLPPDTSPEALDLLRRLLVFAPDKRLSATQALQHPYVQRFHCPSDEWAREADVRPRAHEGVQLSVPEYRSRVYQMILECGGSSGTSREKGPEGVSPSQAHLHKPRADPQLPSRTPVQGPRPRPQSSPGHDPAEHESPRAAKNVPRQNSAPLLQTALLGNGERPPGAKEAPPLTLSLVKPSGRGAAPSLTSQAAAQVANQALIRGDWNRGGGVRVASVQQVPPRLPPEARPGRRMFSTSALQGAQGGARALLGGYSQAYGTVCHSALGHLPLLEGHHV

For CSc1cccnc1N1CCN(Cc2nc3ccccc3[nH]2)CC1, the remaining binding was 82% (cell-free assay, competition with immobilised ligand; 1 µM).
COc1cnc(Nc2cccc(S(N)(=O)=O)c2)nc1N1CCN(c2ccccc2)C(=O)C1 has a remaining binding of 100% (binding, competition with immobilised ligand; 1 µM).
The remaining binding of C[C@@H](c1ccc(-n2cnc3c(N)ncnc32)cc1)N1CCc2nn(C)c(Cc3ccccc3)c2C1=O is reported as 88% (binding, competition with immobilised ligand; 0.1 µM).
C=CC(=O)N1CCC(C(=O)NCC(=O)N2CCN(c3nc(-c4cnc(N)nc4C(F)F)nc(N4CCOCC4)n3)CC2)CC1 has a remaining binding of 97% (binding, competition with immobilised ligand; 1 µM).
For CCN1CCN(Cc2ccc(C(=O)Nc3ccc(C)c(Oc4ccc5c(c4)CC(=O)N5)c3)cc2C(F)(F)F)CC1, the remaining binding was 100% (binding, competition with immobilised ligand; 1 µM).
O=C(c1ccc(Nc2ncc(Cl)c(-c3cc4ccccc4s3)n2)cc1)N1CCC(N2CCCC2)CC1 has a remaining binding of 5.4% (binding, competition with immobilised ligand; 1 µM).
CN(C)c1nccc(-c2cnn3ncccc23)n1 gave a remaining binding of 51% (binding; 1 µM).
O=C(NCCCN1CCOCC1)c1ccc(Nc2ncc(Cl)c(-c3ccc(Cl)s3)n2)cc1 gave a remaining binding of 1.2% (binding, competition with immobilised ligand; 1 µM).
C[C@H](c1ccc(F)cc1)N(Cc1cccc(C(=O)O)c1)C(=O)c1cnc2ccccc2c1 gave a remaining binding of 93% (cell-free assay, competition with immobilised ligand; 1 µM).
For N[C@@H]1CCN(c2nccc(-c3cnn4ncccc34)n2)C1, the remaining binding was 97% (binding; 1 µM).
CN([C@@H]1CCc2c(CC(=O)O)c3ccccc3n2C1)S(=O)(=O)c1ccc(F)cc1 gave a remaining binding of 100% (cell-free assay, competition with immobilised ligand; 1 µM).
The remaining binding of CC1CCCN1c1nccc(-c2cnn3ncccc23)n1 (stereo not shown) is reported as 100% (binding; 1 µM).
CCCCN(CCCC)C(=O)CN1C[C@H](c2cc(OC)c3c(c2)OCO3)[C@@H](C(=O)O)[C@@H]1CC(C)(C)CCC has a remaining binding of 100% (cell-free assay, competition with immobilised ligand; 1 µM).
The remaining binding of CN(CCCC(F)(F)F)c1nccc(-c2cnn3ncccc23)n1 is reported as 100% (binding; 1 µM).
The remaining binding of O=C(NCC1CCOCC1)c1n[nH]cc1NC(=O)c1c(F)cccc1F is reported as 79% (binding, competition with immobilised ligand; 1 µM).
With C[C@@H]1CCN(c2nccc(-c3cnn4ncccc34)n2)C1 the remaining binding was 49% (binding; 1 µM).
COc1cnc(Nc2cccc(S(N)(=O)=O)c2)nc1N1CCN(c2ccccc2)CC1 has a remaining binding of 100% (binding, competition with immobilised ligand; 1 µM).
O=C(c1ccc(Nc2nccc(-c3cc4ccccc4s3)n2)cc1)N1CCC(N2CCCC2)CC1 gave a remaining binding of 49% (binding, competition with immobilised ligand; 1 µM).
For CN(C)c1nccc(-c2cnc3ncccn23)n1, the remaining binding was 50% (binding; 1 µM).
The remaining binding of O=S(=O)(NC1CCC(c2cc(F)ccc2F)(S(=O)(=O)c2ccc(Cl)cc2)CC1)C(F)(F)F (stereo not shown) is reported as 94% (cell-free assay, competition with immobilised ligand; 1 µM).
For CN(c1nccc(-c2cnn3ncccc23)n1)C1CC1, the remaining binding was 85% (binding; 1 µM).
The remaining binding of CCS(=O)(=O)c1cc2cc(C[C@](O)(CC(C)(C)c3ccc(F)cc3C(N)=O)C(F)(F)F)[nH]c2cn1 is reported as 100% (cell-free assay, competition with immobilised ligand; 1 µM).
